# Measurements: ChEMBL document CHEMBL1158591, “Discovery of 2-chloro-N-((4,4-difluoro-1-hydroxycyclohexyl)methyl)-5-(5-fluoropyrimidin-2-yl)benzamide as a potent and CNS penetrable P2X7 receptor antagonist” (Bioorg Med Chem Lett, 2010)
# Assays:
# Format in all cases: ADME, organism-based
# [1] = Ratio of drug level in brain to plasma in iv dosed Sprague-Dawley rat; details: brain and plasma
# Outline: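 Male Sprague Dawley rats given a steady-state IV infusion. Ratio is compound concentration in brain over that in plasma.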
# [2] = Oral bioavailability in Sprague-Dawley rat at 1 mg/kg, po; details: in vivo
# Outline: (§1)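 Male Sprague Dawley rats, IV/PO crossover pharmacokinetics, dosed at 1 mpk by each route.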
# Rattus norvegicus = test: Volume of distribution at steady state in Sprague-Dawley rat at 1 mg/kg, iv and po; set-up: dose 1 mg/kg; details: in vivo; outline: as §1
Kp [1],bioavailability [2] [%],Vdss (Rattus norvegicus) [L/kg],Compound
1.3,84,1.3,O=C(NCC1(O)CCC(F)(F)CC1)c1cc(-c2ncc(F)cn2)ccc1Cl
0.7,35,0.9,O=C(NCC1(O)CCCCCC1)c1cc(-c2ncc(F)cn2)ccc1Cl
